Source: ChEMBL document CHEMBL2311288, “Discovery of liver-targeted inhibitors of stearoyl-CoA desaturase (SCD1)” (Bioorg Med Chem Lett, 2013)

Columns and labels:
[1] = test system: Mus musculus; assay: Toxicity in CD-1 mouse assessed as effect on body weight up to 300 mg/kg, po; assay type: organism-based; set-up: dose 300 mg/kg, route oral; settings: in vivo
[2] = test system: Rattus norvegicus; assay: AUC in rat at 10 mg/kg; assay type: ADME, organism-based, Plasma; set-up: dose 10 mg/kg; settings: in vivo
Outline: (§1)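 Rats were given a single 10 mg/kg dose. Plasma exposure (AUC, Cmax) was determined, and drug concentrations in plasma, brain and liver were measured at 6 h post-dose. The liver/plasma ratio was taken from the 6 h levels.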

[3] = Plasma concentration in AKR/J mouse at 3 mg/kg measured after 4 hrs; assay type: ADME, organism-based; set-up: dose 3 mg/kg
Outline: (§2)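 Male AKR/J mice, 7 weeks old (n = 10/group) and fed a 10% kcal low-fat diet, were given oral doses of 1, 3, 10 or 30 mg/kg. Plasma was collected 4 h after dosing, and drug concentration in that plasma was measured.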

[4] = test system: Mus musculus; assay: Toxicity in CD-1 mouse assessed as relative liver weight at 100 mg/kg, po; assay type: organism-based; set-up: dose 100 mg/kg, route oral; settings: in vivo
[5] = test system: Mus musculus; assay: Toxicity in CD-1 mouse assessed as decrease in absolute peri-renal fat weight at 100 to 300 mg/kg, po relative to control; assay type: organism-based; set-up: dose 100-300 mg/kg, route oral; settings: in vivo
[6] = AUC (0 to 24 hrs) in CD-1 mouse at 300 mg/kg, po; assay type: ADME, organism-based; set-up: time < 24 hr, dose 300 mg/kg, route oral; settings: plasma
Outline: (§3)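 Male CD-1 mice received single daily oral gavage doses of 30, 100 or 300 mg/kg for 2 weeks. Plasma drug levels were determined on Day 13, and exposure was expressed as AUC(0–24 h).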

[7] = test system: Mus musculus; assay: Toxicity in CD-1 mouse assessed as eyelid atrophy of sebaceous gland up to 300 mg/kg, po; assay type: organism-based; set-up: dose 300 mg/kg, route oral; settings: in vivo
[8] = biological target: T1, Acyl-CoA desaturase 1 (Rattus norvegicus, UniProt P07308); assay: Inhibition of rat SCD1 by rat microsomal assay
T1 sequence (P07308 whole entry): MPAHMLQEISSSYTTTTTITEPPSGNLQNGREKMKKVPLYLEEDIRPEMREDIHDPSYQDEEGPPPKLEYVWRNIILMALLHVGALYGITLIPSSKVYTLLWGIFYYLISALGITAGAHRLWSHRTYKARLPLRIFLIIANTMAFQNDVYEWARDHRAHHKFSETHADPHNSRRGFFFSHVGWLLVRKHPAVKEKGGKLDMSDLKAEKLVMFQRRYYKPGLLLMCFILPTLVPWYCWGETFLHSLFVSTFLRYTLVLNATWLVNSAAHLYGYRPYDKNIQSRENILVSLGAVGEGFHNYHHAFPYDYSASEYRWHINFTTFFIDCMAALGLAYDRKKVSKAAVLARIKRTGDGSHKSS
Outline: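 Microsomal desaturase activity was measured in 100 mM Tris HCl pH 7.3 with 2 mM NADH and [9,10-3H]stearoyl-CoA for 15 min at room temperature. The reaction was stopped on ice with trichloroacetic acid, then passed through activated charcoal, and tritium in the filtrate was counted. Compounds were tested in 2% DMSO final. Percent inhibition = (total−sample)/(total−blank)×100, with the blank set by 10⁻⁴ M of a standard inhibitor.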

[9] = test system: Mus musculus; assay: Toxicity in CD-1 mouse assessed as absolute liver weight at 300 mg/kg, po; assay type: organism-based; set-up: dose 300 mg/kg, route oral; settings: in vivo
[10] = Plasma concentration in AKR/J mouse at 1 mg/kg measured after 4 hrs; assay type: ADME, organism-based; set-up: dose 1 mg/kg; outline: as §2
[11] = test system: Mus musculus; assay: Toxicity in CD-1 mouse assessed as absolute liver weight at 100 mg/kg, po; assay type: organism-based; set-up: dose 100 mg/kg, route oral; settings: in vivo
[12] = test system: Mus musculus; assay: Toxicity in CD-1 mouse assessed as meibomian gland (atrophy, squamous metaplasia) up to 300 mg/kg, po; assay type: organism-based; set-up: dose 300 mg/kg, route oral; settings: in vivo
[13] = Ratio of drug level in liver to plasma of rat at 10 mg/kg measured after 6 hrs; assay type: ADME, organism-based; set-up: dose 10 mg/kg; outline: as §1
[14] = test system: Mus musculus; assay: Toxicity in CD-1 mouse assessed as decrease in relative peri-renal fat weight at 100 to 300 mg/kg, po relative to control; assay type: organism-based; set-up: dose 100-300 mg/kg, route oral; settings: in vivo
[15] = AUC (0 to 24 hrs) in CD-1 mouse at 30 mg/kg, po; assay type: ADME, organism-based; set-up: time < 24 hr, dose 30 mg/kg, route oral; settings: plasma; outline: as §3
[16] = test system: Mus musculus; assay: Toxicity in CD-1 mouse assessed as atrophy of the harderian and meibomian glands up to 300 mg/kg, po; assay type: organism-based; set-up: dose 300 mg/kg, route oral; settings: in vivo
[17] = test system: Mus musculus; assay: Toxicity in CD-1 mouse assessed as effect on food consumption up to 300 mg/kg, po; assay type: organism-based; set-up: dose 300 mg/kg, route oral; settings: in vivo
[18] = Drug level in liver in rat at 10 mg/kg measured after 6 hrs; assay type: ADME, organism-based; set-up: dose 10 mg/kg; settings: read-out: Drug uptake; outline: as §1
[19] = test system: Mus musculus; assay: Toxicity in mouse assessed as abnormalities in skin at 30 mg/kg; assay type: organism-based; set-up: dose 30 mg/kg; settings: in vivo
[20] = test system: Mus musculus; assay: Toxicity in CD-1 mouse assessed as eyes (corneal degeneration, inflammation) up to 300 mg/kg, po; assay type: organism-based, Cornea; set-up: dose 300 mg/kg, route oral; settings: in vivo
[21] = test system: Mus musculus; assay: Toxicity in CD-1 mouse assessed as tubular atrophy of the testes up to 300 mg/kg, po; assay type: organism-based, Testis; set-up: dose 300 mg/kg, route oral; settings: in vivo
[22] = AUC (0 to 24 hrs) in CD-1 mouse at 100 mg/kg, po; assay type: ADME, organism-based; set-up: time < 24 hr, dose 100 mg/kg, route oral; settings: plasma; outline: as §3
[23] = Cmax in rat at 10 mg/kg; assay type: ADME, organism-based; set-up: dose 10 mg/kg; settings: in vivo; outline: as §1
[24] = test system: Mus musculus; assay: Toxicity in CD-1 mouse assessed as relative liver weight at 300 mg/kg, po; assay type: organism-based; set-up: dose 300 mg/kg, route oral; settings: in vivo
[25] = test system: Mus musculus; assay: Toxicity in CD-1 mouse assessed as skin atrophy of sebaceous gland up to 300 mg/kg, po; assay type: organism-based; set-up: dose 300 mg/kg, route oral; settings: in vivo
[26] = test system: Mus musculus; assay: Toxicity in CD-1 mouse assessed as inhibition of fatty acid metabolism measured as lesions in eyes and skin at 30 to 300 mg/kg, po for 2 weeks; assay type: organism-based; set-up: dose 30-300 mg/kg, route oral; settings: in vivo, 336 h
[27] = Plasma concentration in AKR/J mouse at 10 mg/kg measured after 4 hrs; assay type: ADME, organism-based; set-up: dose 10 mg/kg; outline: as §2
[28] = test system: Mus musculus; assay: Toxicity in mouse assessed as abnormalities in eyes at 30 mg/kg; assay type: organism-based; set-up: dose 30 mg/kg; settings: in vivo
[29] = Plasma concentration in rat at 10 mg/kg measured after 6 hrs; assay type: ADME, organism-based; set-up: dose 10 mg/kg; outline: as §1
[30] = test system: Mus musculus; assay: Toxicity in CD-1 mouse assessed as minimal Leydig cell hyperplasia of the testes at 300 mg/kg, po; assay type: organism-based, Testis; set-up: dose 300 mg/kg, route oral; settings: in vivo
[31] = Plasma concentration in AKR/J mouse at 30 mg/kg measured after 4 hrs; assay type: ADME, organism-based; set-up: dose 30 mg/kg; outline: as §2
[32] = test system: Mus musculus; assay: Toxicity in CD-1 mouse assessed as ocular opacity up to 300 mg/kg, po; assay type: organism-based, Eye; set-up: dose 300 mg/kg, route oral; settings: in vivo
[33] = test system: Mus musculus; assay: Toxicity in CD-1 mouse assessed as peri-orbital swelling up to 300 mg/kg, po; assay type: organism-based; set-up: dose 300 mg/kg, route oral; settings: in vivo
[34] = test system: Mus musculus; assay: Toxicity in CD-1 mouse assessed as article related testes up to 300 mg/kg, po; assay type: organism-based, Testis; set-up: dose 300 mg/kg, route oral; settings: in vivo
[35] = test system: Mus musculus; assay: Toxicity in CD-1 mouse assessed as alopecia up to 300 mg/kg, po; assay type: organism-based; set-up: dose 300 mg/kg, route oral; settings: in vivo
[36] = test system: Mus musculus; assay: Toxicity in CD-1 mouse assessed as lacrimation up to 300 mg/kg, po; assay type: organism-based; set-up: dose 300 mg/kg, route oral; settings: in vivo
[37] = test system: Mus musculus; assay: Toxicity in CD-1 mouse assessed as swelling of the lips up to 300 mg/kg, po; assay type: organism-based; set-up: dose 300 mg/kg, route oral; settings: in vivo

Compound	AUC [2] [ng·h/g]	AUC(0-t) at 24 h [6] [µM·h]	Activity [7]	IC50 [8] [nM]	Activity [12]	Kp at 6 h [13]	Activity [16]	concentration at 6 h [18] [ng/g]	Activity [19]	Activity [20]	Cmax [23] [ng/g]	Activity [25]	Activity [28]	concentration at 6 h [29] [ng/g]	concentration at 4 h [31] [ng/mL]	further results
O=C(O)c1cnc(N2CCC3(CC2)CCN(Cc2cccc(C(F)(F)F)c2)c2ccccc2O3)s1	2308	1520	Toxic	8	Toxic	56	Toxic	19200	Non-toxic	Toxic	495	Toxic	Non-toxic	345	1740	Activity [1]: Non-toxic; concentration at 4 h [3]: 45 ng/mL; Activity [4]: 20%; Activity [5]: Toxic; Activity [9]: 29%; concentration at 4 h [10]: 0.64 ng/mL; Activity [11]: 19%; Activity [14]: Toxic; AUC(0-t) at 24 h [15]: 114 µM·h; Activity [17]: Non-toxic; Activity [21]: Toxic; AUC(0-t) at 24 h [22]: 565 µM·h; Activity [24]: 33%; Activity [26]: Toxic; concentration at 4 h [27]: 135 ng/mL; Activity [30]: Toxic
CNC(=O)c1cccc(NC(=O)N2CCC(Oc3ccccc3Cl)CC2)c1	1435	216	Toxic	< 4	Toxic	8	Toxic	529	Non-toxic	Toxic	599	Toxic	Non-toxic	66	1780	Activity [32]: Toxic; Activity [33]: Toxic; Activity [34]: Non-toxic; Activity [35]: Toxic; Activity [36]: Toxic; Activity [37]: Toxic
